The results in this text go back to ChEMBL document CHEMBL1147044, “Design of helical, oligomeric HIV-1 fusion inhibitor peptides with potent activity against enfuvirtide-resistant virus” (Proc Natl Acad Sci U S A, 2007).

In brackets after ≈: the same amount, converted by molar mass.

Series [1] concerns Human immunodeficiency virus 1. Kind of series: Antiviral activity against HIV1 3B infected in human PBMCs by reverse transcriptase assay. The format is functional, organism-based. The conditions noted are these: Human immunodeficiency virus 1, 3B. In outline:
(§1)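 CD8-depleted activated PBMC targets infected at high MOI by spinoculation; infected cells incubated with uninfected targets at 2 × 10⁵ cells per well with serially diluted peptide for 9 days. Fresh compound added and samples taken every 2–3 days. Replication read by reverse transcriptase assay; IC50 from reduction in RT signal relative to infected untreated wells.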

The subject of series [2] is Human immunodeficiency virus 1. Kind of series: Antiviral activity against HIV1 098-T651 isolate infected in human PBMCs by reverse transcriptase assay. The format is functional, organism-based. In outline: as §1
Series [3] concerns Human immunodeficiency virus 1. Description: Antiviral activity against HIV1 098-T1249 isolate infected in human PBMCs by reverse transcriptase assay. It counts as functional, organism-based. A digest of the protocol: as §1
Series [4] relates to Human immunodeficiency virus 1. Kind of series: Antiviral activity against HIV1 098 isolate infected in human PBMCs by reverse transcriptase assay. It counts as functional, organism-based. In outline: as §1
In series [5] the test system is Human immunodeficiency virus 1. Description: Antiviral activity against HIV1 098-T20 isolate infected in human PBMCs by reverse transcriptase assay. It counts as functional, organism-based. In outline:
as §1

A short description of series [6]: Clearance in cynomolgus monkey at 1 to 2 mg/kg, iv. The format is ADME, organism-based, Macaca fascicularis. The arrangement: dose 1-2 mg/kg, route intravenous. Conditions: in vivo. A digest of the protocol:
(§2)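 Male cynomolgus monkeys received a single i.v. dose of about 1–2 mg/kg in isotonic phosphate-mannitol vehicle, given as cassettes (typically n ≤ 8). Plasma was protein-precipitated with 0.5% formic acid in acetonitrile and peptide measured by reversed-phase HPLC. Parameters were fitted with mono- or biexponential models.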

Series [7] has as its system Human immunodeficiency virus 1. Description: Binding affinity to HIV1 gp41 heptad repeat 1 region assessed as thermal stability of HR1/HR2 peptide bundle complex at 1 uM in presence of 8M urea.
Series [8] in a line: Half life in cynomolgus monkey at 1 to 2 mg/kg, iv. The arrangement: dose 1-2 mg/kg, route intravenous. The format is ADME, organism-based, Macaca fascicularis. The conditions noted are these: in vivo. A digest of the protocol:
as §2

With `CC[C@H](C)[C@H](NC(=O)[C@H](CCC(N)=O)NC(=O)[C@H](C)NC(=O)[C@H](CCC(N)=O)NC(=O)[C@H](CCC(=O)O)NC(=O)[C@H](CC(C)C)NC(=O)[C@H](CC(C)C)NC(=O)[C@H](C)NC(=O)[C@@H](NC(=O)[C@@H](NC(=O)[C@H](CCCCN)NC(=O)[C@H](CCC(N)=O)NC(=O)[C@H](CCC(=O)O)NC(=O)[C@H](Cc1c[nH]c2ccccc12)NC(=O)[C@H](CCC(=O)O)NC(=O)[C@H](CCC(N)=O)NC(=O)[C@@H](N)Cc1c[nH]c2ccccc12)[C@@H](C)CC)[C@@H](C)O)C(=O)N[C@@H](CCC(N)=O)C(=O)N[C@@H](CCC(N)=O)C(=O)N[C@@H](CCC(=O)O)C(=O)N[C@@H](CCCCN)C(=O)N[C@@H](CC(N)=O)C(=O)N[C@@H](CCC(=O)O)C(=O)N[C@@H](Cc1ccc(O)cc1)C(=O)N[C@@H](CCC(=O)O)C(=O)N[C@@H](CC(C)C)C(=O)N[C@@H](CCC(N)=O)C(=O)N[C@@H](CCCCN)C(=O)N[C@@H](CC(C)C)C(=O)N[C@@H](CC(=O)O)C(=O)N[C@@H](CCCCN)C(=O)N[C@@H](Cc1c[nH]c2ccccc12)C(=O)N[C@@H](C)C(=O)N[C@@H](CO)C(=O)N[C@@H](CC(C)C)C(=O)N[C@@H](Cc1c[nH]c2ccccc12)C(=O)N[C@@H](CCC(=O)O)C(=O)N[C@@H](Cc1c[nH]c2ccccc12)C(=O)N[C@@H](Cc1ccccc1)C(=O)O`, the IC50 in series [1] came out at 0.003 µg/mL (≈ 0.601 nM); in series [2], 8.14 µg/mL (≈ 1630 nM); in series [3], 0.363 µg/mL (≈ 72.7 nM); in series [4], 0.013 µg/mL (≈ 2.6 nM); in series [5], 0.022 µg/mL (≈ 4.4 nM). In series [6], this molecule showed a clearance of 0.167 mL/min/kg. The Tm in series [7] was found to be 59 °C. In addition, the half-life in series [8] was 5.9 h.
Regarding “H-TTWEAWDRAIAEYAARIEALIRAAQELQEKLEAALREL-OH”, the IC50 was 0.172 µg/mL in series [1]; 0.987 µg/mL in series [2]; 0.555 µg/mL in series [3]; 0.6 µg/mL in series [4]; 0.416 µg/mL in series [5]. Besides, in series [6], the clearance is 0.0333 mL/min/kg. Moreover, the Tm in series [7] amounted to 92 °C. Moreover, the half-life in series [8] is 30.8 h.
Take “H-TTWEAWDRAIAEYAARIEALIRAAQELQEKNEAALREL-OH”: the 50% inhibitory concentration (IC50) is 0.007 µg/mL in series [1]; 0.02 µg/mL in series [2]; 0.03 µg/mL in series [3]; 0.021 µg/mL in series [4]; 0.035 µg/mL in series [5]. The molecule also gave a clearance in series [6] of 0.433 mL/min/kg. Moreover, the Tm in series [7] was 89 °C. The molecule also showed a half-life in series [8] of 7.6 h.
Consider “H-TTWEAWDRAIAEYAARIEALIRAAQEQQEKLEAALREL-OH”, for which the IC50 in series [1] amounted to 0.012 µg/mL; in series [2], 0.044 µg/mL; in series [3], 0.025 µg/mL; in series [4], 0.045 µg/mL; in series [5] it was 0.028 µg/mL. The clearance in series [6] is 0.15 mL/min/kg. Also, the Tm in series [7] was found to be 86 °C. This molecule also had a half-life in series [8] of 17.9 h.
“H-TTWEAWDRAIAEYAARIEALIRAAQEQQEKLEAVLREL-OH”: the IC50 was 0.022 µg/mL in series [1]; 0.242 µg/mL in series [2]; 0.046 µg/mL in series [3]; 0.049 µg/mL in series [4]; 0.093 µg/mL in series [5]. In series [6], this molecule had a clearance of 0.0667 mL/min/kg. The Tm in series [7] is 85 °C. Moreover, in series [8], the half-life is 28.6 h.
With “H-TTWEAWDRAIAEYAARIEALIRALQELQEKNEAALREL-OH”, the IC50 in series [1] was found to be 0.03 µg/mL; in series [2], 0.242 µg/mL; in series [3], 0.147 µg/mL; in series [4], 0.054 µg/mL; in series [5] it was 0.084 µg/mL. This molecule showed a clearance in series [6] of 0.133 mL/min/kg. For the same molecule, the Tm in series [7] was 82 °C. The half-life in series [8] is 8.6 h.
Regarding “H-TTWEAWDRAIAEYAARIEALIRALQEQQEKNEAILREL-OH”, the IC50 in series [1] was 0.019 µg/mL; in series [2] it was 0.196 µg/mL; in series [3] it was 0.038 µg/mL; in series [4], 0.043 µg/mL; in series [5] it was 0.079 µg/mL. This molecule had a clearance in series [6] of 0.2 mL/min/kg. Further, the Tm in series [7] came to 85 °C. The same molecule gave a half-life in series [8] of 12.4 h.
As for “H-TTWEAWDRAIAEYAARIEALIRASQEQQEKNEAELREL-OH”, the IC50 came to 0.006 µg/mL in series [1]; 1.31 µg/mL in series [2]; 0.072 µg/mL in series [3]; 0.013 µg/mL in series [4]; 0.022 µg/mL in series [5]. The same molecule had a clearance in series [6] of 1.43 mL/min/kg. Also, in series [7], the Tm was 78 °C. Besides, in series [8], the half-life is 1.2 h.
With enfuvirtide, the IC50 worked out at 0.006 µg/mL in series [1]; 47.8 µg/mL in series [2]; 55 µg/mL in series [3]; 0.05 µg/mL in series [4]; 0.526 µg/mL in series [5]. This molecule also gave a clearance in series [6] of 0.667 mL/min/kg. Besides, in series [7], the Tm was < 5 °C. This molecule also gave a half-life in series [8] of 8.8 h.

By IC50 is commonly meant the point on the concentration scale where inhibition reaches its midpoint. For orientation: clearance means the rate of elimination divided by the concentration. Broadly, the half-life is how long it takes for the measured level to halve.
